Results: ChEMBL document CHEMBL1126178, “Structure-activity study of hCGRP8-37, a calcitonin gene-related peptide receptor antagonist” (J Med Chem, 1992)

Columns and labels:
Cavia porcellus [1] = species on record: Cavia porcellus; test: Dose inhibiting the ionotropic response induced by hCGRP-alpha in guinea pig left atrium relative to hCGRP(8-37).; assay type: functional, Cardiac atrium; set-up: unit not given here
Cavia porcellus [2] = species on record: Cavia porcellus; test: Dose inhibiting the ionotropic response induced by hCGRP-alpha in guinea pig right atrium relative to hCGRP(8-37).; assay type: functional, Cardiac atrium; set-up: unit not given here
Rattus norvegicus [3] = species on record: Rattus norvegicus; test: Dose inhibiting the twitch response induced by hCGRP-alpha in rat vas deferens.; assay type: functional
Outline: (§1)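 Atria were taken from male Hartley guinea pigs (350-400 g) and the prostatic vas deferens from male Sprague-Dawley rats (200-250 g). Tissues were mounted on platinum electrodes in oxygenated Krebs-Ringer at 37 °C and equilibrated 1 h at 0.5-1 g tension. Force-transducer responses were recorded to cumulative hCGRPα concentrations, with test peptide (1 µM) added 10 min before. Values are mean ± SE.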

Rattus norvegicus [4] = species on record: Rattus norvegicus; test: Dose inhibiting the twitch response induced by hCGRP-alpha in rat vas deferens relative to hCGRP(8-37).; assay type: functional; set-up: unit not given here
Cavia porcellus [5] = species on record: Cavia porcellus; test: Dose inhibiting the chronotropic response induced by hCGRP-alpha in guinea pig right atrium.; assay type: functional; conditions: Cardiac atrium; outline: as §1
Cavia porcellus [6] = species on record: Cavia porcellus; test: Dose inhibiting the ionotropic response induced by hCGRP-alpha in guinea pig right atrium.; assay type: functional; conditions: Cardiac atrium; outline: as §1
Cavia porcellus [7] = species on record: Cavia porcellus; test: Dose inhibiting the ionotropic response induced by hCGRP-alpha in guinea pig left atrium.; assay type: functional; conditions: Cardiac atrium; outline: as §1
[8] = biological target: Calcitonin gene-related peptide type 1 receptor (Rattus norvegicus, UniProt Q63118); test: Binding affinity against [125I]-hCalcitonin gene-related peptide type alpha receptor binding sites in rat brain membrane; assay type: cell membranes
Cavia porcellus [9] = species on record: Cavia porcellus; test: Dose inhibiting the chronotropic response induced by hCGRP-alpha in guinea pig right atrium relative to hCGRP(8-37).; assay type: functional, Cardiac atrium; set-up: unit not given here

Chain of Calcitonin gene-related peptide type 1 receptor (Q63118 whole entry): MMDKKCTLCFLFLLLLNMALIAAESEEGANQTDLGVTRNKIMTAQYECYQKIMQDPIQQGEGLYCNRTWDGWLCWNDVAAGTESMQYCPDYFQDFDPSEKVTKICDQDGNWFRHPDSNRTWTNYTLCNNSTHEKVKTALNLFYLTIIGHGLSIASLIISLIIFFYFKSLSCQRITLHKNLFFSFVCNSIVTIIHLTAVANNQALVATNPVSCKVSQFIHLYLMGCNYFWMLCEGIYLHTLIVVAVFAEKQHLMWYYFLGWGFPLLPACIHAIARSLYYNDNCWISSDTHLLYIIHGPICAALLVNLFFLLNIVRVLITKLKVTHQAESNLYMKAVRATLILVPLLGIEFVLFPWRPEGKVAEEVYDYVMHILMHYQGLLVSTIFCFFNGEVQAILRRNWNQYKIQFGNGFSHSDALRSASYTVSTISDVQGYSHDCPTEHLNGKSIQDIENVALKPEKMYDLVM

Molecule | EC50 (Rattus norvegicus [3]) [nM] | EC50 (Cavia porcellus [5]) [nM] | EC50 (Cavia porcellus [6]) [nM] | EC50 (Cavia porcellus [7]) [nM] | IC50 [8] [nM] | Relative potency (Cavia porcellus [1]) | Relative potency (Cavia porcellus [2]) | Relative potency (Rattus norvegicus [4]) | Relative potency (Cavia porcellus [9])
CC(C)C[C@H](NC(=O)CNC(=O)[C@H](C)NC(=O)[C@H](CC(C)C)NC(=O)[C@H](CCCN=C(N)N)NC(=O)[C@@H](N)Cc1c[nH]cn1)C(=O)N[C@@H](CC(C)C)C(=O)N[C@@H](CO)C(=O)N[C@@H](CCCN=C(N)N)C(=O)N[C@@H](CO)C(=O)NCC(=O)NCC(=O)N[C@H](C(=O)N[C@H](C(=O)N[C@@H](CCCCN)C(=O)N[C@@H](CC(N)=O)C(=O)N[C@@H](CC(N)=O)C(=O)N[C@@H](Cc1ccccc1)C(=O)N[C@H](C(=O)N1CCC[C@H]1C(=O)N[C@H](C(=O)N[C@@H](CC(N)=O)C(=O)N[C@H](C(=O)NCC(=O)N[C@@H](CO)C(=O)N[C@@H](CCCCN)C(=O)N[C@@H](C)C(=O)N[C@@H](Cc1ccccc1)C(N)=O)C(C)C)[C@@H](C)O)C(C)C)C(C)C)C(C)C | 3.2 | 77 | 114 | 65 | 10 | 34 | 43 | 48 | 27
CC(C)C[C@H](NC(=O)CNC(=O)[C@H](C)NC(=O)[C@H](CC(C)C)NC(=O)[C@H](CCCN=C(N)N)NC(=O)[C@H](Cc1c[nH]cn1)NC(=O)[C@@H](N)[C@@H](C)O)C(=O)N[C@@H](CC(C)C)C(=O)N[C@@H](CO)C(=O)N[C@@H](CCCN=C(N)N)C(=O)N[C@@H](CO)C(=O)NCC(=O)NCC(=O)N[C@H](C(=O)N[C@H](C(=O)N[C@@H](CCCCN)C(=O)N[C@@H](CC(N)=O)C(=O)N[C@@H](CC(N)=O)C(=O)N[C@@H](Cc1ccccc1)C(=O)N[C@H](C(=O)N1CCC[C@H]1C(=O)N[C@H](C(=O)N[C@@H](CC(N)=O)C(=O)N[C@H](C(=O)NCC(=O)N[C@@H](CO)C(=O)N[C@@H](CCCCN)C(=O)N[C@@H](C)C(=O)N[C@@H](Cc1ccccc1)C(N)=O)C(C)C)[C@@H](C)O)C(C)C)C(C)C)C(C)C | 7.6 | 180 | 225 | 215 |  |  |  |  | 
H-VTHALAGLLSRSGGVVKNNFVPTNVGSKAF-NH2 | 3.1 | 83 | 106 | 58 | 33 | 30 | 40 | 46 | 29
CC(C)C[C@H](NC(=O)CNC(=O)[C@H](C)NC(=O)[C@H](CC(C)C)NC(=O)[C@H](CCCN=C(N)N)NC(=O)[C@H](C)NC(=O)[C@@H](NC(=O)[C@@H](N)C(C)C)[C@@H](C)O)C(=O)N[C@@H](CC(C)C)C(=O)N[C@@H](CO)C(=O)N[C@@H](CCCN=C(N)N)C(=O)N[C@@H](CO)C(=O)NCC(=O)NCC(=O)N[C@H](C(=O)N[C@H](C(=O)N[C@@H](CCCCN)C(=O)N[C@@H](CC(N)=O)C(=O)N[C@@H](CC(N)=O)C(=O)N[C@@H](Cc1ccccc1)C(=O)N[C@H](C(=O)N1CCC[C@H]1C(=O)N[C@H](C(=O)N[C@@H](CC(N)=O)C(=O)N[C@H](C(=O)NCC(=O)N[C@@H](CO)C(=O)N[C@@H](CCCCN)C(=O)N[C@@H](C)C(=O)N[C@@H](Cc1ccccc1)C(N)=O)C(C)C)[C@@H](C)O)C(C)C)C(C)C)C(C)C | 3.2 | 129 | 179 | 95 |  |  |  |  | 
CC(C)C[C@H](NC(=O)CNC(=O)[C@H](C)NC(=O)[C@H](CC(C)C)NC(=O)[C@H](CCCN=C(N)N)NC(=O)[C@H](Cc1c[nH]cn1)NC(=O)[C@H](C)NC(=O)[C@@H](N)C(C)C)C(=O)N[C@@H](CC(C)C)C(=O)N[C@@H](CO)C(=O)N[C@@H](CCCN=C(N)N)C(=O)N[C@@H](CO)C(=O)NCC(=O)NCC(=O)N[C@H](C(=O)N[C@H](C(=O)N[C@@H](CCCCN)C(=O)N[C@@H](CC(N)=O)C(=O)N[C@@H](CC(N)=O)C(=O)N[C@@H](Cc1ccccc1)C(=O)N[C@H](C(=O)N1CCC[C@H]1C(=O)N[C@H](C(=O)N[C@@H](CC(N)=O)C(=O)N[C@H](C(=O)NCC(=O)N[C@@H](CO)C(=O)N[C@@H](CCCCN)C(=O)N[C@@H](C)C(=O)N[C@@H](Cc1ccccc1)C(N)=O)C(C)C)[C@@H](C)O)C(C)C)C(C)C)C(C)C | 2.4 | 238 | 193 | 117 | 6.8 | 60 | 72 | 36 | 82
CC(C)C[C@H](NC(=O)CNC(=O)[C@H](C)NC(=O)[C@H](CC(C)C)NC(=O)[C@H](CCCNC(=N)N)NC(=O)[C@H](Cc1cnc[nH]1)NC(=O)[C@@H](NC(=O)[C@@H](N)C(C)C)[C@@H](C)O)C(=O)N[C@@H](CC(C)C)C(=O)N[C@@H](CO)C(=O)N[C@@H](CCCNC(=N)N)C(=O)N[C@@H](CO)C(=O)NCC(=O)NCC(=O)N[C@H](C(=O)N[C@H](C(=O)N[C@@H](CCCCN)C(=O)N[C@@H](CC(N)=O)C(=O)N[C@@H](CC(N)=O)C(=O)N[C@@H](Cc1ccccc1)C(=O)N[C@H](C(=O)N1CCC[C@H]1C(=O)N[C@H](C(=O)N[C@@H](CC(N)=O)C(=O)N[C@H](C(=O)NCC(=O)N[C@@H](CO)C(=O)N[C@@H](CCCCN)C(=O)N[C@@H](C)C(=O)N[C@@H](Cc1ccccc1)C(N)=O)C(C)C)[C@@H](C)O)C(C)C)C(C)C)C(C)C | 6.7 | 290 | 267 | 194 |  |  |  |  | 

The next molecules have a lower EC50 (Rattus norvegicus [3]) than those just listed; values first:

EC50 (Rattus norvegicus [3]) [nM] | EC50 (Cavia porcellus [5]) [nM] | EC50 (Cavia porcellus [6]) [nM] | EC50 (Cavia porcellus [7]) [nM] | IC50 [8] [nM] | Molecule | Relative potency (Cavia porcellus [1]) | Relative potency (Cavia porcellus [2]) | Relative potency (Rattus norvegicus [4]) | Relative potency (Cavia porcellus [9])
1.4 | 65 | 89 | 30 |  | CC(C)C[C@H](NC(=O)CNC(=O)[C@H](C)NC(=O)[C@H](CC(C)C)NC(=O)[C@@H](N)CCCN=C(N)N)C(=O)N[C@@H](CC(C)C)C(=O)N[C@@H](CO)C(=O)N[C@@H](CCCN=C(N)N)C(=O)N[C@@H](CO)C(=O)NCC(=O)NCC(=O)N[C@H](C(=O)N[C@H](C(=O)N[C@@H](CCCCN)C(=O)N[C@@H](CC(N)=O)C(=O)N[C@@H](CC(N)=O)C(=O)N[C@@H](Cc1ccccc1)C(=O)N[C@H](C(=O)N1CCC[C@H]1C(=O)N[C@H](C(=O)N[C@@H](CC(N)=O)C(=O)N[C@H](C(=O)NCC(=O)N[C@@H](CO)C(=O)N[C@@H](CCCCN)C(=O)N[C@@H](C)C(=O)N[C@@H](Cc1ccccc1)C(N)=O)C(C)C)[C@@H](C)O)C(C)C)C(C)C)C(C)C |  |  |  | 
1.4 | 19 | 7.9 | 8.7 |  | CC(C)C[C@H](NC(=O)CNC(=O)[C@H](C)NC(=O)[C@H](CC(C)C)NC(=O)[C@H](CCCN=C(N)N)NC(=O)[C@H](Cc1c[nH]cn1)NC(=O)[C@@H](NC(=O)[C@@H](NC(=O)[C@@H]1CSSC[C@H](NC(=O)[C@H](C)N)C(=O)N[C@@H](CC(=O)O)C(=O)N[C@@H]([C@@H](C)O)C(=O)N[C@@H](C)C(=O)N[C@@H]([C@@H](C)O)C(=O)N1)C(C)C)[C@@H](C)O)C(=O)N[C@@H](CC(C)C)C(=O)N[C@@H](CO)C(=O)N[C@@H](CCCN=C(N)N)C(=O)N[C@@H](CO)C(=O)NCC(=O)NCC(=O)N[C@H](C(=O)N[C@H](C(=O)N[C@@H](CCCCN)C(=O)N[C@@H](CC(N)=O)C(=O)N[C@@H](CC(N)=O)C(=O)N[C@@H](Cc1ccccc1)C(=O)N[C@H](C(=O)N1CCC[C@H]1C(=O)N[C@H](C(=O)N[C@@H](CC(N)=O)C(=O)N[C@H](C(=O)NCC(=O)N[C@@H](CO)C(=O)N[C@@H](CCCCN)C(=O)N[C@@H](C)C(=O)N[C@@H](Cc1ccccc1)C(N)=O)C(C)C)[C@@H](C)O)C(C)C)C(C)C)C(C)C |  |  |  | 
2.2 | 116 | 116 | 89 | 22 | H-VTHRAAGLLSRSGGVVKNNFVPTNVGSKAF-NH2 | 46 | 43 | 33 | 40
